These results are taken from ChEMBL document CHEMBL3763066, “Potent μ-Opioid Receptor Agonists from Cyclic Peptides Tyr-c[D-Lys-Xxx-Tyr-Gly]: Synthesis, Biological, and Structural Evaluation” (J Med Chem, 2016).

pIC50, pKi: −log10 of the molar value. Where a SMILES comes first, the peptide text is derived from it. Bridges are numbered along the chain shown (N, C = ends). [ ]: non-standard residue; d: D form. 2Abz = Nc1ccccc1C(=O)O; Dap = NC[C@H](N)C(=O)O

Test [1] addresses Mu-type opioid receptor (Rattus norvegicus, UniProt P33535). The test is described as follows: Displacement of [3H]DAMGO from rat cortical MOR by liquid scintillation counting method. On the technique in general: Displacement assays read how much labelled ligand stays bound in the presence of the test substance.
The target in test [2] is Kappa-type opioid receptor (Cavia porcellus, UniProt P41144). The test is described as follows: Displacement of [3H]U69,593 from guinea pig KOR after 2 hrs by liquid scintillation counting method.
For test [3], the target named is Delta-type opioid receptor (Rattus norvegicus, UniProt P33533). The test is described as follows: Displacement of [3H]DPDPE from rat cortical DOR after […] by liquid scintillation counting method.
Test [4] in a line: Selectivity ratio of Ki for guinea pig KOR to Ki for rat cortical MOR. The gist of the method:
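KOR: guinea pig cortex and cerebellum membranes in 50 mM Tris pH 7.4, 10 mM MgCl2, 200 μM PMSF, with 2 nM [3H]U69,593, 2 h at 25 °C; U50,488 defined nonspecific binding. […] Both used GF/B filtration and scintillation counting. The ratio is Ki(KOR)/Ki(MOR).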

The species named for the next test is Rattus norvegicus. The test is described as follows: Selectivity ratio of Ki for rat cortical DOR to Ki for rat cortical MOR.
Test [5] addresses T1, Mu-type opioid receptor (Homo sapiens, UniProt P35372). It counts as cell-based, CHO.
The target in test [6] is T1, Mu-type opioid receptor. The test is described as follows: Potency index, ratio of morphine EC50 to compound EC50 for human MOR. The gist of the method: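 CHO cells expressing human MOR were seeded 1 day before the assay. Cells were loaded with membrane-potential blue dye in HBSS/20 mM HEPES pH 7.4 for 45 min at 37 °C, then compound was added. Fluorescence (ex 530, em 550–565 nm) was read every 3 s for 60 s, taking maximum minus minimum response. The index is morphine EC50 divided by compound EC50.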

Kappa-type opioid receptor, sequence (P41144 whole entry): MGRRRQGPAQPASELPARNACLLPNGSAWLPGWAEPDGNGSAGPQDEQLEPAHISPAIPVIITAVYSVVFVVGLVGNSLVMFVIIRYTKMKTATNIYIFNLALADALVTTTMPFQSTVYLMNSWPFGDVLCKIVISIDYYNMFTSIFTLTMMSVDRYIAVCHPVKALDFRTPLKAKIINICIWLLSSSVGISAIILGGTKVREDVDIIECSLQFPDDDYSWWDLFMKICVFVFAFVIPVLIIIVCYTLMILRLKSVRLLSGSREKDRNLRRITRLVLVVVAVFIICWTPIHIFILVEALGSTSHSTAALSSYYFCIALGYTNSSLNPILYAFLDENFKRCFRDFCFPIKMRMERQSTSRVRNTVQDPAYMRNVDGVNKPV
Delta-type opioid receptor, sequence (P33533 whole entry): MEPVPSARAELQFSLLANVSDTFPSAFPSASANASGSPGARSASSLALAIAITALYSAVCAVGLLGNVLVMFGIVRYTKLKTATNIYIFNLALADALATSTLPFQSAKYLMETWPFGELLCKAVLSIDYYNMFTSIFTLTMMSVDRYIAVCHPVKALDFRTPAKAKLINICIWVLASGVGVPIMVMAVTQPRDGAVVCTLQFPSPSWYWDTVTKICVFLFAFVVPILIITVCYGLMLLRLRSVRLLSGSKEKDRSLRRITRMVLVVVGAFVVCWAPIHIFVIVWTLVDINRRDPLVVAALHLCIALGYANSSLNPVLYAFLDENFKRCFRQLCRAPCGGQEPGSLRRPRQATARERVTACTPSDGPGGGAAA
T1 sequence (P35372 whole entry): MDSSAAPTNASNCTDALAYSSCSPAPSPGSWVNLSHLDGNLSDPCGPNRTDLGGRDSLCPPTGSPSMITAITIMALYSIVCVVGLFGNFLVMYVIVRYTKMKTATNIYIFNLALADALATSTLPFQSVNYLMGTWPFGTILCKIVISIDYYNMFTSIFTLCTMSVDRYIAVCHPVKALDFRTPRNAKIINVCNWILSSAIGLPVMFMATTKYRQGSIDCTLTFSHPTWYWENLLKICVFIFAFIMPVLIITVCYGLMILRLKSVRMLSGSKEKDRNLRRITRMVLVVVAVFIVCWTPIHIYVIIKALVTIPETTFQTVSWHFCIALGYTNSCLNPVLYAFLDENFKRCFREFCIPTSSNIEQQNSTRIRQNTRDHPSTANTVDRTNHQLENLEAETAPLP
Mu-type opioid receptor (Rattus norvegicus, UniProt P33535), sequence (P33535 whole entry): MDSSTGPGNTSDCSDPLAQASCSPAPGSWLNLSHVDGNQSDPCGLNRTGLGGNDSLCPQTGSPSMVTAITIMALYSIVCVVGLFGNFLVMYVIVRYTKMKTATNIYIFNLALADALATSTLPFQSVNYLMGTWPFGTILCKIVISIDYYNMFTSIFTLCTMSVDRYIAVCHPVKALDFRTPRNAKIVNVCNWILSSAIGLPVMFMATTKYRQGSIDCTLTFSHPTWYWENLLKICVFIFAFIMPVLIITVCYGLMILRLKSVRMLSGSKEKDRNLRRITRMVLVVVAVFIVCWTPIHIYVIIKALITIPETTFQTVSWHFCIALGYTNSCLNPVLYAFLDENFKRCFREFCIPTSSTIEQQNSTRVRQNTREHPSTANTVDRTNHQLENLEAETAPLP

As for `N[C@@H](Cc1ccc(O)cc1)C(=O)N[C@@H]1CCCCNC(=O)CNC(=O)[C@H](Cc2ccc(O)cc2)NC(=O)[C@H](Cc2ccncc2)NC1=O`, the negative-log Ki (pKi) is 8.04 at Mu-type opioid receptor [1], under 5.00 in test [2] and 5.64 in test [3]. The Ratio Ki in test [4] is 1100; in the test filed under Rattus norvegicus, 247. At Mu-type opioid receptor [5], this molecule gave a negative-log IC50 (pIC50) of 7.49.
For `N[C@@H](Cc1ccc(O)cc1)C(=O)N[C@@H]1CCCCNC(=O)CNC(=O)[C@H](Cc2ccc(O)cc2)NC(=O)[C@H](Cc2ccc(O)cc2)NC1=O`, the pKi was 6.94 at Mu-type opioid receptor [1], under 5.00 in test [2] and 6.77 in test [3]. The figures for the Ratio Ki (in test [4]; in the test filed under Rattus norvegicus) were over 324 and 1.5, respectively. Besides, the negative-log IC50 (pIC50) on Mu-type opioid receptor [5] was 7.15.
As to `N[C@@H](Cc1ccc(O)cc1)C(=O)N[C@@H]1CCCCNC(=O)CNC(=O)[C@H](Cc2ccc(O)cc2)NC(=O)[C@H](Cc2cccnc2)NC1=O`, the negative-log Ki (pKi) is 8.71 at Mu-type opioid receptor [1], 5.27 in test [2] and 5.89 in test [3]. For the same molecule, the Ratio Ki in test [4] stood at 1320; in the test filed under Rattus norvegicus it was 658. In addition, on Mu-type opioid receptor [5], the pIC50 was 7.95.
For `N[C@@H](Cc1ccc(O)cc1)C(=O)N[C@@H]1CCCCNC(=O)CNC(=O)[C@H](Cc2ccc(O)cc2)NC(=O)[C@H](Cc2ccccc2)NC1=O`, the pKi on Mu-type opioid receptor [1] was 9.00; in test [2], 5.35; in test [3], 7.41. Besides, the figures for the Ratio Ki (in test [4]; in the test filed under Rattus norvegicus) were 4520 and 39, respectively. The pIC50 on Mu-type opioid receptor [5] is 8.64. Also, on Mu-type opioid receptor [6], the Ratio EC50 is 3.
Take `N[C@@H](Cc1ccc(O)cc1)C(=O)N[C@@H]1CCCCNC(=O)CNC(=O)[C@H](Cc2ccc(O)cc2)NC(=O)[C@H](Cc2c[nH]c3ccccc23)NC1=O`: the pKi at Mu-type opioid receptor [1] is 8.70; in test [2], 5.09; in test [3], 7.00. In addition, the Ratio Ki in test [4] was 2940; in the test filed under Rattus norvegicus, 50. The negative logarithm of the IC50 (pIC50) against Mu-type opioid receptor [5] was 7.62.
Take `N=C(N)NCCC[C@@H]1NC(=O)[C@H](NC(=O)[C@@H](N)Cc2ccc(O)cc2)CCCCNC(=O)CNC(=O)[C@H](Cc2ccc(O)cc2)NC1=O`: the pKi at Mu-type opioid receptor [1] was 7.76; in test [2], 5.07; in test [3], under 5.00. Moreover, the results for the Ratio Ki (in test [4]; in the test listed under Rattus norvegicus) were 406 and over 805, respectively. This molecule gave a negative-log IC50 (pIC50) against Mu-type opioid receptor [5] of 6.88.
Molecule `Nc1ccccc1C(=O)NC[C@@H]1NC(=O)[C@H](NC(=O)[C@@H](N)Cc2ccc(O)cc2)CCCCNC(=O)CNC(=O)[C@H](Cc2ccc(O)cc2)NC1=O` (H-Y[dK][Dap](2Abz)YG; lactam 2-C) had a pKi in test [2] of 5.49. The results for the Ratio Ki (in test [4]; in the test filed under Rattus norvegicus) were 231 and 62, respectively.
For the molecule `NC(=O)NCCC[C@@H]1NC(=O)[C@H](NC(=O)[C@@H](N)Cc2ccc(O)cc2)CCCCNC(=O)CNC(=O)[C@H](Cc2ccc(O)cc2)NC1=O`, the pKi was 8.04 on Mu-type opioid receptor [1], 5.07 in test [2] and 5.48 in test [3]. For the same molecule, the Ratio Ki in test [4] was determined as 760; in the test listed under Rattus norvegicus, 367. In addition, the negative-log IC50 (pIC50) on Mu-type opioid receptor [5] was 7.17.

By pKi is commonly meant the negative decadic logarithm of the Ki, by convention in mol/L. High values mean a low Ki, low ones a high Ki. In general, pIC50 refers to the negative decadic logarithm of the IC50, by convention in mol/L. High values mean a small IC50, low ones a large IC50.
